Measurements: ChEMBL document CHEMBL4118021, “Studies of TAK1-centered polypharmacology with novel covalent TAK1 inhibitors” (Bioorg Med Chem, 2017)
The source made the active and inactive calls. The rule behind the calls is not given here.

Experiments:
[1] = target: T1, Serine/threonine-protein kinase D2 (Homo sapiens) (UniProt Q9BZL6); assay: Inhibition of human PRKD2 (519 to 838 residues) expressed in bacterial expression system assessed as enzyme activity at 1 uM by KINOMEScan assay relative to control; design: scale not given: the % may be the effect or the level left
T1 sequence (whole entry): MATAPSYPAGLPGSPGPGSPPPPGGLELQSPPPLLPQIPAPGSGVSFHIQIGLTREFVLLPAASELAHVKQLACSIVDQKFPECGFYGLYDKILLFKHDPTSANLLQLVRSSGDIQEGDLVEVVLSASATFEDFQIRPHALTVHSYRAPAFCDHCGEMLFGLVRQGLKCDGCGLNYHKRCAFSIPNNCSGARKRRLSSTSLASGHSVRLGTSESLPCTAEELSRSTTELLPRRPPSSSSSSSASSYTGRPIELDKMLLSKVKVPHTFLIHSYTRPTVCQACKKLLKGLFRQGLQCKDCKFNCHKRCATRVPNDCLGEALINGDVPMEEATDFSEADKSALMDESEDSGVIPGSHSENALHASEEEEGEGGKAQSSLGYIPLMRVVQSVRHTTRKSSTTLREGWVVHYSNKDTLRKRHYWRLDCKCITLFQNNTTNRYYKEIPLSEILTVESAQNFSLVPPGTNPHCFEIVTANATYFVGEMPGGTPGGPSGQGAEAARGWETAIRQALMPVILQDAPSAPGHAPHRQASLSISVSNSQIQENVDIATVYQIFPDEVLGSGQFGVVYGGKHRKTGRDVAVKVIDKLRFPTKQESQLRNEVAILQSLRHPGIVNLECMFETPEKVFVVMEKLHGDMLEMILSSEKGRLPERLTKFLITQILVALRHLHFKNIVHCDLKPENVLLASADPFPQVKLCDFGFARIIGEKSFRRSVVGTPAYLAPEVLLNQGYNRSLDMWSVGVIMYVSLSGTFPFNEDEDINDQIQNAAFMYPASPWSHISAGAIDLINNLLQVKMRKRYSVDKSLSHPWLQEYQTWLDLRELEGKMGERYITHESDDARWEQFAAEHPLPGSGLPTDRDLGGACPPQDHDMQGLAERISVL
Outline: (§1)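 In vitro ATP-site competition binding assay across a panel of 456 kinases, with compound tested at 1 and 10 μM.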

[2] = target: Ribosomal protein S6 kinase alpha-6 (Homo sapiens) (UniProt Q9UK32); assay: Inhibition of human RSK4 (1 to 397 residues) expressed in mammalian expression system assessed as enzyme activity at 10 uM by KINOMEScan assay relative to control; design: scale not given: the % may be the effect or the level left; outline: as §1
Sequence of Ribosomal protein S6 kinase alpha-6 (Homo sapiens) (Q9UK32 whole entry, the tested form may be a part): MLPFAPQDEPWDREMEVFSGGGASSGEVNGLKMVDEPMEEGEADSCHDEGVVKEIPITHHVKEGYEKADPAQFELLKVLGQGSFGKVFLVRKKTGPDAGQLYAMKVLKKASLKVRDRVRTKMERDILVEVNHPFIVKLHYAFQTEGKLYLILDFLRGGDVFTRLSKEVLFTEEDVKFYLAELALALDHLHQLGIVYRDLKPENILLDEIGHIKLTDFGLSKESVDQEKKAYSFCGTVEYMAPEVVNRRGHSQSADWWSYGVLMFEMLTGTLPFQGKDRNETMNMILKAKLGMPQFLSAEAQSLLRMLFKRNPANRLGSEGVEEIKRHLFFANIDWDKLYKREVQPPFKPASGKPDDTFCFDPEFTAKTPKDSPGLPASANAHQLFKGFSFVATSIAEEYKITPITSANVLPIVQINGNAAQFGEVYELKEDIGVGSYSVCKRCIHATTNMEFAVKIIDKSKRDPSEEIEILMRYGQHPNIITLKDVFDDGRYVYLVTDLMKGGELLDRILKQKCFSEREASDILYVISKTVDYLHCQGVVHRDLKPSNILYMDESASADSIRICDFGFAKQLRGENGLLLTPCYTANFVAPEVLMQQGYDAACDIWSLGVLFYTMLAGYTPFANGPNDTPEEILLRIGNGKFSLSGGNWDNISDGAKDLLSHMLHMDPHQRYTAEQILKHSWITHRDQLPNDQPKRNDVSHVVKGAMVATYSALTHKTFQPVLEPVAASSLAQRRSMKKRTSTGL

[3] = target: Heterogeneous nuclear ribonucleoproteins A2/B1 (Homo sapiens) (UniProt P22626); assay: Binding affinity to HNRNPA2B1 in human NCI-H23 cells at 1 uM by mass spectrometry based pull down assay; format: cell-based
Sequence of Heterogeneous nuclear ribonucleoproteins A2/B1 (Homo sapiens) (P22626 whole entry): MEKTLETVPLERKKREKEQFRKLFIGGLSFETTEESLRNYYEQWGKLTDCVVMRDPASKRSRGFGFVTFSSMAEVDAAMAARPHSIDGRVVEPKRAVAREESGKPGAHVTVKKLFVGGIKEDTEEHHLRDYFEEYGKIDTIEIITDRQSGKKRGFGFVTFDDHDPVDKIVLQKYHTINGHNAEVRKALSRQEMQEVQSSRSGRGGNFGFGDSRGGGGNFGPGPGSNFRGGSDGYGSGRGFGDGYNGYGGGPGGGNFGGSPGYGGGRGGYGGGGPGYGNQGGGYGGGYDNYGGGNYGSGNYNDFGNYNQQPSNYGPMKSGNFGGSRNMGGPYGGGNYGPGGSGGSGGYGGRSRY

[4] = target: COP9 signalosome complex subunit 8 (Homo sapiens) (UniProt Q99627); assay: Binding affinity to COPS8 in human NCI-H23 cells at 1 uM by mass spectrometry based pull down assay; format: cell-based
Sequence of COP9 signalosome complex subunit 8 (Homo sapiens) (Q99627 whole entry, one chain of several): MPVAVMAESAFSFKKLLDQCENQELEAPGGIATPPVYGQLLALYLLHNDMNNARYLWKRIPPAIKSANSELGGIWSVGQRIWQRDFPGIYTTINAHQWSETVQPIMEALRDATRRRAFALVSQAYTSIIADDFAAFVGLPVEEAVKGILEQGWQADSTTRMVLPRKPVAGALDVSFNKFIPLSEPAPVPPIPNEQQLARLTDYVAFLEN

[5] = target: Prefoldin subunit 2 (Homo sapiens) (UniProt Q9UHV9); assay: Binding affinity to PFDN2 in human NCI-H23 cells at 1 uM by mass spectrometry based pull down assay; format: cell-based
Sequence of Prefoldin subunit 2 (Homo sapiens) (Q9UHV9 whole entry): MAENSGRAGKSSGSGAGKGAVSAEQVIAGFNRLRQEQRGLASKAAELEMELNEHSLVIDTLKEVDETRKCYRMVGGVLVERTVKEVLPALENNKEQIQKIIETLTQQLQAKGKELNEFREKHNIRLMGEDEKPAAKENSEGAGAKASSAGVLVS

[6] = target: T2, 80S Ribosome (Homo sapiens) (UniProt P08865+P42677+P62753+P15880+P23396+P61247+P62701+P22090+P46782+P62081+P62241+P46781+P46783+P62280+P25398+P62277+P62263+P62841+P62244+P62249+P08708+P62269+P39019+P60866+P63220+P62266+P62847+P62851+P62854+P62979+P62857+P62273+P62861+P39023+P36578+P46777+Q02878+P18124+P62424+P62917+P32969+P27635+P62906+P62913+P30050+P26373+P40429+P50914+P61313+P18621+Q07020+Q02543+P84098+P46778+P35268+P62829+P62750+P83731+P61254+P61353+P46776+P46779+P47914+P62888+P62899+P62910+P49207+P42766+P18077+Q9Y3U8+P83881+P61927+P61513+P63173+P62891+P62945+P05388+P05386); assay: Binding affinity to RPS12 in human NCI-H23 cells at 1 uM by mass spectrometry based pull down assay; format: cell-based
[7] = target: Acidic leucine-rich nuclear phosphoprotein 32 family member B (Homo sapiens) (UniProt Q92688); assay: Binding affinity to ANP32B in human NCI-H23 cells at 1 uM by mass spectrometry based pull down assay; format: cell-based
Sequence of Acidic leucine-rich nuclear phosphoprotein 32 family member B (Homo sapiens) (Q92688 whole entry): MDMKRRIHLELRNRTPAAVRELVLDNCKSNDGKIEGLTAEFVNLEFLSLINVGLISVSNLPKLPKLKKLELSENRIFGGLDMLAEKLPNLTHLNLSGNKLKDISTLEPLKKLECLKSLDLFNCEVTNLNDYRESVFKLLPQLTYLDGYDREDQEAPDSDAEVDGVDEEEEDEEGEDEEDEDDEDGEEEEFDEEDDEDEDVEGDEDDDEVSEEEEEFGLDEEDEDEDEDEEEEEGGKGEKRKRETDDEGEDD

[8] = target: Protein phosphatase 1G (Homo sapiens) (UniProt O15355); assay: Binding affinity to PPM1G in human NCI-H358 cells at 1 uM by mass spectrometry based pull down assay; format: cell-based
Sequence of Protein phosphatase 1G (Homo sapiens) (O15355 whole entry, the tested form may be a part): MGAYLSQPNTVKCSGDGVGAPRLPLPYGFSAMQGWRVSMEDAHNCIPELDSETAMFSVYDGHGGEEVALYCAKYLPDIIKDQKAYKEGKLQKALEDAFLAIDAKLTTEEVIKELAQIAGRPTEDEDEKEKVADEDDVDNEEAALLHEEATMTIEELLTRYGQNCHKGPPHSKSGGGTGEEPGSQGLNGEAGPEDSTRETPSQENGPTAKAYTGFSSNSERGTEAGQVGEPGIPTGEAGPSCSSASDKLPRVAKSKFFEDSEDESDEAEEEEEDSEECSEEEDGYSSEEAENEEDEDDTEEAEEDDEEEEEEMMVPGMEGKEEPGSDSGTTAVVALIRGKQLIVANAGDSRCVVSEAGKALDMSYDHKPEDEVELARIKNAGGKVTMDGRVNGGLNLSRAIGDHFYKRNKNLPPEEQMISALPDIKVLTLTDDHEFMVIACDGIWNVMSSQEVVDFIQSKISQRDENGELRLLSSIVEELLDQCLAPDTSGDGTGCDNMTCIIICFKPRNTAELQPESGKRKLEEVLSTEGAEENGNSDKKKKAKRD

[9] = target: Transmembrane emp24 domain-containing protein 10 (Homo sapiens) (UniProt P49755); assay: Binding affinity to TMED10 in human NCI-H358 cells at 1 uM by mass spectrometry based pull down assay; format: cell-based
Sequence of Transmembrane emp24 domain-containing protein 10 (Homo sapiens) (P49755 whole entry, the tested form may be a part): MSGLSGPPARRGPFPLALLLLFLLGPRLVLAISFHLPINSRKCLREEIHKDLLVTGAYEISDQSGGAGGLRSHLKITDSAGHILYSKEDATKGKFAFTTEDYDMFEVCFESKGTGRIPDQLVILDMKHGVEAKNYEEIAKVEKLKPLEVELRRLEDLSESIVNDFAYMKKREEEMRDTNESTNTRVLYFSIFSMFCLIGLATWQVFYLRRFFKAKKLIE

[10] = target: Poly(rC)-binding protein 1 (Homo sapiens) (UniProt Q15365); assay: Binding affinity to PCBP1 in human NCI-H358 cells at 1 uM by mass spectrometry based pull down assay; format: cell-based
Sequence of Poly(rC)-binding protein 1 (Homo sapiens) (Q15365 whole entry): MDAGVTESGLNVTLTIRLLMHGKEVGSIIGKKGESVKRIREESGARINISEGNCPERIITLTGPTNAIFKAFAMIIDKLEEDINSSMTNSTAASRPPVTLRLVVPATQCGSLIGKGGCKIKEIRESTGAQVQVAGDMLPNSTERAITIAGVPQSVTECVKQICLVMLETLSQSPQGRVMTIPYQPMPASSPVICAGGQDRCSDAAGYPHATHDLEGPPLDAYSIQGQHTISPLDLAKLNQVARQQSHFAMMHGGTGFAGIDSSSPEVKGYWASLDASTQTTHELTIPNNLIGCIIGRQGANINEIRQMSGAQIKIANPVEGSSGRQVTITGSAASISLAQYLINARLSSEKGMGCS

[11] = target: T3, Dual specificity mitogen-activated protein kinase kinase 6 (Homo sapiens) (UniProt P52564); assay: Binding affinity to MAP2K6 in human NCI-H358 cells at 1 uM by mass spectrometry based pull down assay; format: cell-based
T3 sequence (whole entry): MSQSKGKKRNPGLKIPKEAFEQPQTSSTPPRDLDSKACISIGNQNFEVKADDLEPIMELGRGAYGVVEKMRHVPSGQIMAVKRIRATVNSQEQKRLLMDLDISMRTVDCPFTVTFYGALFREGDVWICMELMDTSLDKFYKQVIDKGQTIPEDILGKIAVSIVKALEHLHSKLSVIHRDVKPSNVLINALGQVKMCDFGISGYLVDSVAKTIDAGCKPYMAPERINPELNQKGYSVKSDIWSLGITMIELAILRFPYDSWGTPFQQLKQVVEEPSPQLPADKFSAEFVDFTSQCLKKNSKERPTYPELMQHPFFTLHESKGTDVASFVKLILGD

[12] = target: T2, 80S Ribosome (Homo sapiens); assay: Binding affinity to RPS9 in human NCI-H358 cells at 1 uM by mass spectrometry based pull down assay; format: cell-based
[13] = target: Elongation factor 1-gamma (Homo sapiens) (UniProt P26641); assay: Binding affinity to EEF1G in human NCI-H358 cells at 1 uM by mass spectrometry based pull down assay; format: cell-based
Sequence of Elongation factor 1-gamma (Homo sapiens) (P26641 whole entry): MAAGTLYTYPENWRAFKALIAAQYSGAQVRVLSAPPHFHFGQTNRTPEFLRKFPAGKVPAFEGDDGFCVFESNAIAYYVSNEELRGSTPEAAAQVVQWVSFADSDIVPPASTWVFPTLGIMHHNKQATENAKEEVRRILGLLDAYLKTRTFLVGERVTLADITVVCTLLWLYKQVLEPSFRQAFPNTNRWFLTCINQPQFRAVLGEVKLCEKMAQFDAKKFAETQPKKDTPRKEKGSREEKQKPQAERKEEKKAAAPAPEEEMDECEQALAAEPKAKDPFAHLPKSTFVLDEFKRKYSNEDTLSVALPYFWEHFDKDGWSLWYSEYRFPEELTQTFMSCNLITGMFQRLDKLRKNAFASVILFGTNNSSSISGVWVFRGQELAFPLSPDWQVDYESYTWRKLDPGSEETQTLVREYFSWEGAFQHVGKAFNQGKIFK

| SMILES | Activity [1] [%] | Activity [2] [%] | Activity [3] | Activity [4] | Activity [5] | Activity [6] | Activity [7] | Activity [8] | Activity [9] | Activity [10] | Activity [11] | Activity [12] | Activity [13] |
| --- | --- | --- | --- | --- | --- | --- | --- | --- | --- | --- | --- | --- | --- |
| COc1cc(O)c2c(c1)/C=C/C[C@H](O)[C@H](O)C(=O)/C=C\C[C@H](C)OC2=O | 72 | 3 |  |  |  |  |  |  |  |  |  |  |  |
| C=CC(=O)Nc1ccccc1Nc1nc(Nc2ccc(N3CCN(CCOCCOCCOCCNC(=O)CCCC[C@@H]4SC[C@@H]5NC(=O)N[C@@H]54)CC3)cc2)ncc1Cl |  |  | Active | Active | Active | Active | Active | Active | Active | Active | Active | Active | Active |
